This passage reports self-cleavage results from the RNAGym collection of RNA variant scans (doi:10.1002/anie.201605470).

The labels stand for the following.
B1: Osa-1-4 twister ribozyme (parent)
chain: CCGCCUAACACUGCCAAUGCCGGUCCCAAGCCCGGAUAAAAGUGGAGGGGGCGG

Variants of B1 are the subject of this series. The series is described as follows: self-cleavage, relative activity (ratio to wild type); higher = more cleavage; co-transcriptional. Put shortly:
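A DNA template encoding a 54-nucleotide twister ribozyme from Oryza sativa was made so that each of the 48 positions downstream of the cleavage site carried 97 % wild-type base and 1 % of each other base. Transcription in vitro ran for 2 h at 37 °C, during which the ribozyme could cleave itself. Reverse transcription used a template-switching oligonucleotide, and the products were PCR-amplified and deep-sequenced. Each read was scored as cleaved or uncleaved by whether upstream sequence was present, and relative activity is the fraction cleaved normalised to wild type.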
C9U G53C: the self-cleavage worked out at 0.05.

Regarding A10C A8C, the self-cleavage turned out to be 0.15.

Regarding A10C A8G, the self-cleavage was found to be 0.06.

Regarding A10C A8U, the self-cleavage came out at 0.04.

As for A8U C21A, the self-cleavage is 0.08.

As to A8U C21G, the self-cleavage came to 0.07.

Regarding A8U C21U, the self-cleavage worked out at 0.28.

For the variant C9G U37G, the self-cleavage was determined as 0.92.

As for C9G U37A, the self-cleavage came to 0.76.

With C9G U37C, the self-cleavage was 0.94.

On to C9A G35A, for which the self-cleavage turned out to be 0.24.

Take C9A G35C: the self-cleavage came to 0.11.

In the case of C9A G35U, the self-cleavage was 0.32.

On to C9G G22U, for which the self-cleavage was 0.14.

As for C9G G22A, the self-cleavage stood at 0.15.

As to C9G G22C, the self-cleavage amounted to 0.05.

Regarding A8U C26A, the self-cleavage was 0.03.

Turning to A8U C26U, the self-cleavage is 0.12.

As to A8U C26G, the self-cleavage is 0.05.

Consider C9U G45A, for which the self-cleavage was determined as 0.06.

Consider C9U G45C, for which the self-cleavage came out at 0.03.

Turning to C9U G45U, the self-cleavage amounted to 0.04.

Regarding A8U G50A, the self-cleavage is 0.26.

As to A8U G50U, the self-cleavage came to 0.35.

As for A8U G50C, the self-cleavage stood at 0.24.

As to C9A U37A, the self-cleavage was 0.28.

C9A U37G: the self-cleavage came out at 0.53.

For the variant C9A U37C, the self-cleavage was 0.53.

Consider C9G U18G, for which the self-cleavage amounted to 0.73.

With C9G U18A, the self-cleavage came to 0.85.

C9G U18C: the self-cleavage is 0.66.

As to A8U G30U, the self-cleavage came out at 0.02.

As for A8U G30C, the self-cleavage worked out at 0.03.

A8U G30A: the self-cleavage was determined as 0.02.

Consider C9A G48A, for which the self-cleavage is 0.02.

C9A G48U: the self-cleavage worked out at 0.02.

As to C9A G48C, the self-cleavage was determined as 0.02.

As for C9U U37C, the self-cleavage was 0.82.

With C9U U37G, the self-cleavage was found to be 0.85.

Consider C9U U37A, for which the self-cleavage came out at 0.4.

As for A8U G42A, the self-cleavage worked out at 0.1.

On to A8U G42C, for which the self-cleavage came to 0.06.

As for A8U G42U, the self-cleavage turned out to be 0.03.

Consider C9G G50A, for which the self-cleavage is 0.48.

Consider C9G G50C, for which the self-cleavage was found to be 0.59.

Turning to C9G G50U, the self-cleavage amounted to 0.84.

Turning to A10C A36G, the self-cleavage turned out to be 0.11.

Take A10C A36U: the self-cleavage amounted to 0.09.

Turning to A10C A36C, the self-cleavage is 0.03.

In the case of C9G U43C, the self-cleavage is 0.16.

For C9G U43G, the self-cleavage amounted to 0.21.

Take C9G U43A: the self-cleavage is 0.87.

As to A8U C25U, the self-cleavage amounted to 0.11.

For A8U C25G, the self-cleavage turned out to be 0.05.

As for A8U C25A, the self-cleavage amounted to 0.07.

Consider C9G G48U, for which the self-cleavage came out at 0.06.

As to C9G G48C, the self-cleavage was found to be 0.08.

Turning to C9G G48A, the self-cleavage was found to be 0.07.

Turning to A8U G44A, the self-cleavage was 0.27.

Take A8U G44C: the self-cleavage was found to be 0.09.

Take A8U G44U: the self-cleavage was 0.13.

For C9U G42U, the self-cleavage amounted to 0.04.

In the case of C9U G42A, the self-cleavage was 0.09.

Turning to C9U G42C, the self-cleavage was 0.04.

For A10C A7C, the self-cleavage was found to be 0.04.

In the case of A10C A7G, the self-cleavage came to 0.06.

On to A10C A7U, for which the self-cleavage is 0.06.

Take C9G U12C: the self-cleavage turned out to be 0.1.

For C9G U12G, the self-cleavage turned out to be 0.11.

On to C9G U12A, for which the self-cleavage was found to be 0.13.

C9G G44A: the self-cleavage is 0.82.

For C9G G44U, the self-cleavage came out at 0.95.

As for C9G G44C, the self-cleavage worked out at 1.04.

A8U G19C: the self-cleavage worked out at 0.03.

For the variant A8U G19A, the self-cleavage was 0.08.

On to A8U G19U, for which the self-cleavage was found to be 0.05.

As to C9G U24G, the self-cleavage was 0.04.

In the case of C9G U24C, the self-cleavage was determined as 0.1.

Turning to C9G U24A, the self-cleavage amounted to 0.08.

With C9G G53U, the self-cleavage worked out at 0.14.

In the case of C9G G53C, the self-cleavage worked out at 0.05.

On to C9G G53A, for which the self-cleavage amounted to 0.48.

A8U U24C: the self-cleavage came to 0.05.

Take A8U U24G: the self-cleavage is 0.02.

In the case of A8U U24A, the self-cleavage was 0.03.

C9A G34U: the self-cleavage worked out at 0.11.

For the variant C9A G34C, the self-cleavage was determined as 0.08.

In the case of C9A G34A, the self-cleavage came to 0.19.

A8U U18A: the self-cleavage was 0.39.

A8U U18G: the self-cleavage stood at 0.56.

With A8U U18C, the self-cleavage came out at 0.26.

On to C9U G19C, for which the self-cleavage worked out at 0.05.

For the variant C9U G19A, the self-cleavage is 0.26.

On to C9U G19U, for which the self-cleavage is 0.08.

As to C9G G45U, the self-cleavage came to 0.07.

Regarding C9G G45A, the self-cleavage was 0.11.

On to C9G G45C, for which the self-cleavage worked out at 0.04.

As for A8U C20G, the self-cleavage amounted to 0.06.

Consider A8U C20U, for which the self-cleavage was 0.41.

Turning to A8U C20A, the self-cleavage is 0.48.

For the variant C9U U24C, the self-cleavage was found to be 0.06.

Consider C9U U24A, for which the self-cleavage is 0.06.

As to C9U U24G, the self-cleavage was determined as 0.01.

On to C9U U18G, for which the self-cleavage was found to be 0.57.

Consider C9U U18A, for which the self-cleavage was found to be 0.6.

Take C9U U18C: the self-cleavage is 0.53.

As for A10C A28C, the self-cleavage is 0.08.

For A10C A28G, the self-cleavage came to 0.03.

Consider A10C A28U, for which the self-cleavage worked out at 0.05.

For A8U C52G, the self-cleavage was 0.49.

A8U C52A: the self-cleavage stood at 0.25.

Take A8U C52U: the self-cleavage was determined as 0.57.

Consider C9G G47A, for which the self-cleavage came to 0.09.

In the case of C9G G47C, the self-cleavage was 0.06.

Consider C9G G47U, for which the self-cleavage is 0.07.

Consider A8U C32G, for which the self-cleavage was determined as 0.07.

With A8U C32A, the self-cleavage was found to be 0.03.

For the variant A8U C32U, the self-cleavage came out at 0.06.

In the case of C9U G54U, the self-cleavage worked out at 0.72.

As to C9U G54C, the self-cleavage amounted to 0.71.

For the variant C9U G54A, the self-cleavage is 0.69.

For C9A U43A, the self-cleavage came out at 0.37.

Turning to C9A U43C, the self-cleavage was determined as 0.07.

As for C9A U43G, the self-cleavage amounted to 0.14.

Turning to A10C A40G, the self-cleavage is 0.04.

For A10C A40C, the self-cleavage worked out at 0.03.

For A10C A40U, the self-cleavage stood at 0.03.

As for A8U C33U, the self-cleavage is 0.09.

As to A8U C33G, the self-cleavage came to 0.04.

Regarding A8U C33A, the self-cleavage stood at 0.05.

Turning to A8U G23C, the self-cleavage was determined as 0.04.

Regarding A8U G23U, the self-cleavage is 0.03.

As for A8U G23A, the self-cleavage was 0.08.

In the case of C9A G49C, the self-cleavage was found to be 0.02.

As for C9A G49U, the self-cleavage was 0.03.

As for C9A G49A, the self-cleavage stood at 0.04.

C9U G44C: the self-cleavage amounted to 0.67.

In the case of C9U G44U, the self-cleavage worked out at 0.69.

C9U G44A: the self-cleavage worked out at 0.76.

For the variant C9A G54C, the self-cleavage turned out to be 0.34.

With C9A G54A, the self-cleavage was 0.43.

Consider C9A G54U, for which the self-cleavage came out at 0.36.

For A10C C9A, the self-cleavage was 0.43.

Turning to A8U G53A, the self-cleavage worked out at 0.12.

As to A8U G53C, the self-cleavage is 0.05.

On to A8U G53U, for which the self-cleavage is 0.1.

Consider C9G G13A, for which the self-cleavage came to 0.06.

For C9G G13C, the self-cleavage worked out at 0.03.

In the case of C9G G13U, the self-cleavage amounted to 0.03.

With C9A G30U, the self-cleavage amounted to 0.01.

On to C9A G30A, for which the self-cleavage was found to be 0.02.

For the variant C9A G30C, the self-cleavage was 0.02.

For A8U U43G, the self-cleavage turned out to be 0.08.

In the case of A8U U43A, the self-cleavage is 0.09.

In the case of A8U U43C, the self-cleavage is 0.08.

For C9A U18G, the self-cleavage stood at 0.31.

On to C9A U18C, for which the self-cleavage came to 0.19.

As to C9A U18A, the self-cleavage was 0.47.

For the variant C9A U24G, the self-cleavage is 0.07.

For the variant C9A U24A, the self-cleavage was 0.04.

Turning to C9A U24C, the self-cleavage came to 0.07.

A10C A16U: the self-cleavage is 0.08.

For A10C A16G, the self-cleavage stood at 0.14.

For the variant A10C A16C, the self-cleavage stood at 0.09.

With C9A G45A, the self-cleavage is 0.04.

Take C9A G45U: the self-cleavage worked out at 0.03.

Take C9A G45C: the self-cleavage was 0.01.
